Experimental data: the RNAGym collection of RNA variant scans (doi:10.1002/anie.201605470)

B1: Osa-1-4 twister ribozyme (parent)
chain: CCGCCUAACACUGCCAAUGCCGGUCCCAAGCCCGGAUAAAAGUGGAGGGGGCGG

Variants of: B1
Assay: self-cleavage, relative activity (ratio to wild type); higher = more cleavage; co-transcriptional
Summary of the method: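 A DNA template encoding a 54-nucleotide twister ribozyme from Oryza sativa was made so that each of the 48 positions downstream of the cleavage site carried 97 % wild-type base and 1 % of each other base. Transcription in vitro ran for 2 h at 37 °C, during which the ribozyme could cleave itself. Reverse transcription used a template-switching oligonucleotide, and the products were PCR-amplified and deep-sequenced. Each read was scored as cleaved or uncleaved by whether upstream sequence was present, and relative activity is the fraction cleaved normalised to wild type.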

**Q.** With CCGCCUUACACUGCCAAUGCUGGUCCCAAGCCCGGAUAAAAGUGGAGGGGGCGG [A7U C21U] as the variant, how does the self-cleavage read?
**A.** 0.1

**Q.** With CCGCCUUACACUGCCAAUGCGGGUCCCAAGCCCGGAUAAAAGUGGAGGGGGCGG [A7U C21G] as the variant, how does the self-cleavage read?
**A.** 0.05

**Q.** For CCGCCUUACACUGCCAAUGCAGGUCCCAAGCCCGGAUAAAAGUGGAGGGGGCGG [A7U C21A], which self-cleavage is on record?
**A.** 0.08

**Q.** Which self-cleavage does the source give for CCGCCUUACACUGCCAAUGCCGGUCCCAAGCCCGGAUAAAAGUGGAGGGAGCGG [A7U G50A] here?
**A.** 0.07

**Q.** With CCGCCUUACACUGCCAAUGCCGGUCCCAAGCCCGGAUAAAAGUGGAGGGCGCGG [A7U G50C] as the variant, how does the self-cleavage read?
**A.** 0.06

**Q.** With CCGCCUUACACUGCCAAUGCCGGUCCCAAGCCCGGAUAAAAGUGGAGGGUGCGG [A7U G50U] as the variant, how does the self-cleavage read?
**A.** 0.07

**Q.** For CCGCCUUACACUGCCAAUGCCGGUCCCAAGCCCGGAUAAAAGUGGAGGGGGCCG [A7U G53C], which self-cleavage is on record?
**A.** 0.03

**Q.** With CCGCCUUACACUGCCAAUGCCGGUCCCAAGCCCGGAUAAAAGUGGAGGGGGCAG [A7U G53A] as the variant, how does the self-cleavage read?
**A.** 0.08

**Q.** With CCGCCUUACACUGCCAAUGCCGGUCCCAAGCCCGGAUAAAAGUGGAGGGGGCUG [A7U G53U] as the variant, how does the self-cleavage read?
**A.** 0.05

**Q.** Which self-cleavage does the source give for CCGCCUUACACUGCCAAUGCCGGUCCCAAGCCCGGAUAAAAGUGAAGGGGGCGG [A7U G45A] here?
**A.** 0.05

**Q.** With CCGCCUUACACUGCCAAUGCCGGUCCCAAGCCCGGAUAAAAGUGUAGGGGGCGG [A7U G45U] as the variant, how does the self-cleavage read?
**A.** 0.02

**Q.** Which self-cleavage does the source give for CCGCCUUACACUGCCAAUGCCGGUCCCAAGCCCGGAUAAAAGUGCAGGGGGCGG [A7U G45C] here?
**A.** 0.04

**Q.** With CCGCCUUACACUGCCAAUGCCGGUCCCAAGCCCGGAUAAAAGUGGAGGGGGUGG [A7U C52U] as the variant, how does the self-cleavage read?
**A.** 0.1

**Q.** Which self-cleavage does the source give for CCGCCUUACACUGCCAAUGCCGGUCCCAAGCCCGGAUAAAAGUGGAGGGGGGGG [A7U C52G] here?
**A.** 0.12

**Q.** For CCGCCUUACACUGCCAAUGCCGGUCCCAAGCCCGGAUAAAAGUGGAGGGGGAGG [A7U C52A], which self-cleavage is on record?
**A.** 0.12

**Q.** Which self-cleavage does the source give for CCGCCUUACACUGCCAAUGUCGGUCCCAAGCCCGGAUAAAAGUGGAGGGGGCGG [A7U C20U] here?
**A.** 0.09

**Q.** Which self-cleavage does the source give for CCGCCUUACACUGCCAAUGGCGGUCCCAAGCCCGGAUAAAAGUGGAGGGGGCGG [A7U C20G] here?
**A.** 0.11

**Q.** For CCGCCUUACACUGCCAAUGACGGUCCCAAGCCCGGAUAAAAGUGGAGGGGGCGG [A7U C20A], which self-cleavage is on record?
**A.** 0.06

**Q.** With CCGCCUUACACUGCCAAUGCCGGUCCCAAGUCCGGAUAAAAGUGGAGGGGGCGG [A7U C31U] as the variant, how does the self-cleavage read?
**A.** 0.05

**Q.** For CCGCCUUACACUGCCAAUGCCGGUCCCAAGACCGGAUAAAAGUGGAGGGGGCGG [A7U C31A], which self-cleavage is on record?
**A.** 0.01

**Q.** With CCGCCUUACACUGCCAAUGCCGGUCCCAAGGCCGGAUAAAAGUGGAGGGGGCGG [A7U C31G] as the variant, how does the self-cleavage read?
**A.** 0.06

**Q.** Which self-cleavage does the source give for CCGCCUUACACUGCCAAUGCCGGUCCCAAGCCCGAAUAAAAGUGGAGGGGGCGG [A7U G35A] here?
**A.** 0.07

**Q.** With CCGCCUUACACUGCCAAUGCCGGUCCCAAGCCCGUAUAAAAGUGGAGGGGGCGG [A7U G35U] as the variant, how does the self-cleavage read?
**A.** 0.06

**Q.** Which self-cleavage does the source give for CCGCCUUACACUGCCAAUGCCGGUCCCAAGCCCGCAUAAAAGUGGAGGGGGCGG [A7U G35C] here?
**A.** 0.07

**Q.** For CCGCCUUAGACUGCCAAUGCCGGUCCCAAGCCCGGAUAAAAGUGGAGGGGGCGG [A7U C9G], which self-cleavage is on record?
**A.** 0.05

**Q.** Which self-cleavage does the source give for CCGCCUUAUACUGCCAAUGCCGGUCCCAAGCCCGGAUAAAAGUGGAGGGGGCGG [A7U C9U] here?
**A.** 0.04

**Q.** With CCGCCUUAAACUGCCAAUGCCGGUCCCAAGCCCGGAUAAAAGUGGAGGGGGCGG [A7U C9A] as the variant, how does the self-cleavage read?
**A.** 0.05

**Q.** For CCGCCUUACACUGCCAAUGCCGGUCCCAAGCCCUGAUAAAAGUGGAGGGGGCGG [A7U G34U], which self-cleavage is on record?
**A.** 0.07

**Q.** Which self-cleavage does the source give for CCGCCUUACACUGCCAAUGCCGGUCCCAAGCCCCGAUAAAAGUGGAGGGGGCGG [A7U G34C] here?
**A.** 0.1

**Q.** With CCGCCUUACACUGCCAAUGCCGGUCCCAAGCCCAGAUAAAAGUGGAGGGGGCGG [A7U G34A] as the variant, how does the self-cleavage read?
**A.** 0.08

**Q.** Which self-cleavage does the source give for CCGCCUUACACUGGCAAUGCCGGUCCCAAGCCCGGAUAAAAGUGGAGGGGGCGG [A7U C14G] here?
**A.** 0.23

**Q.** Which self-cleavage does the source give for CCGCCUUACACUGACAAUGCCGGUCCCAAGCCCGGAUAAAAGUGGAGGGGGCGG [A7U C14A] here?
**A.** 0.03

**Q.** With CCGCCUUACACUGUCAAUGCCGGUCCCAAGCCCGGAUAAAAGUGGAGGGGGCGG [A7U C14U] as the variant, how does the self-cleavage read?
**A.** 0.07

**Q.** Which self-cleavage does the source give for CCGCCUUACACUGCCAAUUCCGGUCCCAAGCCCGGAUAAAAGUGGAGGGGGCGG [A7U G19U] here?
**A.** 0.1

**Q.** With CCGCCUUACACUGCCAAUACCGGUCCCAAGCCCGGAUAAAAGUGGAGGGGGCGG [A7U G19A] as the variant, how does the self-cleavage read?
**A.** 0.06

**Q.** For CCGCCUUACACUGCCAAUCCCGGUCCCAAGCCCGGAUAAAAGUGGAGGGGGCGG [A7U G19C], which self-cleavage is on record?
**A.** 0.03

**Q.** Which self-cleavage does the source give for CCGCCUUACACUGCCAAUGCCAGUCCCAAGCCCGGAUAAAAGUGGAGGGGGCGG [A7U G22A] here?
**A.** 0.09

**Q.** For CCGCCUUACACUGCCAAUGCCCGUCCCAAGCCCGGAUAAAAGUGGAGGGGGCGG [A7U G22C], which self-cleavage is on record?
**A.** 0.07

**Q.** For CCGCCUUACACUGCCAAUGCCUGUCCCAAGCCCGGAUAAAAGUGGAGGGGGCGG [A7U G22U], which self-cleavage is on record?
**A.** 0.06

**Q.** For CCGCCUUACACUGCCAAUGCCGGUCCCAAUCCCGGAUAAAAGUGGAGGGGGCGG [A7U G30U], which self-cleavage is on record?
**A.** 0.02

**Q.** Which self-cleavage does the source give for CCGCCUUACACUGCCAAUGCCGGUCCCAAACCCGGAUAAAAGUGGAGGGGGCGG [A7U G30A] here?
**A.** 0.06

**Q.** With CCGCCUUACACUGCCAAUGCCGGUCCCAACCCCGGAUAAAAGUGGAGGGGGCGG [A7U G30C] as the variant, how does the self-cleavage read?
**A.** 0.02

**Q.** Which self-cleavage does the source give for CCGCCUUACACUGCCAAUGCCGGUCCCAAGCCCGGAUAAAAGUGGAGUGGGCGG [A7U G48U] here?
**A.** 0.01

**Q.** With CCGCCUUACACUGCCAAUGCCGGUCCCAAGCCCGGAUAAAAGUGGAGCGGGCGG [A7U G48C] as the variant, how does the self-cleavage read?
**A.** 0.03

**Q.** Which self-cleavage does the source give for CCGCCUUACACUGCCAAUGCCGGUCCCAAGCCCGGAUAAAAGUGGAGAGGGCGG [A7U G48A] here?
**A.** 0.02

**Q.** Which self-cleavage does the source give for CCGCCUUACACUGCCAAUGCCGGUCCCAAGCCAGGAUAAAAGUGGAGGGGGCGG [A7U C33A] here?
**A.** 0.03

**Q.** With CCGCCUUACACUGCCAAUGCCGGUCCCAAGCCGGGAUAAAAGUGGAGGGGGCGG [A7U C33G] as the variant, how does the self-cleavage read?
**A.** 0.03

**Q.** For CCGCCUUACACUGCCAAUGCCGGUCCCAAGCCUGGAUAAAAGUGGAGGGGGCGG [A7U C33U], which self-cleavage is on record?
**A.** 0.08
